The values below come from PMC7016295 (Acta Pharmaceutica Sinica. B, 2019).

The structures appear in SMILES notation.

The data set relates to xenograft tumors of murine glioma GL261 cells. Nature of the data set: GL261 xenograft tumor model. Type of data set: in vivo, C57BL/6 mice. The essentials: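 About 3 × 10⁶ GL261 cells implanted subcutaneously at the left scapula of male C57BL/6 mice (6–8 weeks). At 100–300 mm³, mice randomized (n = 7/group). Vehicle (0.5% methylcellulose) oral daily. TMZ 100 mg/kg oral every 2 days, alone or with 50 mg/kg. Endpoint: tumour weight; body weight; CD31 immunohistochemistry (1:200) on 4 μm paraffin sections.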

Take `Cn1nnc2c(C(N)=O)ncn2c1=O` [TMZ, temozolomide]: the body weight entry (GL261 xenograft mice, vs control (co-treatment vs TMZ group)) is reported as “significantly decreased”. For the setting “TMZ only, 100 mg/kg oral every 2 days”, this compound came in with a tumor inhibition rate of 34.15%.
